Reference: publication PMC10074403 (Chemical Science, 2023)

Experiments:
A2780 cells = assay: Intracellular EdU release from PE NPs; assay type: cell-based, human; details: 10 μM EdU equiv., 6 h with PE NPs (1 h with EdU), azide-488
In short: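 Human ovarian adenocarcinoma A2780 cells are treated with nanoparticles of mutual prodrugs built with the nucleoside analog EdU as a gemcitabine surrogate, or with free EdU; nanoparticle exposure is 6 h. EdU incorporated into DNA is detected by click reaction with azide-488. Images show green overlap with blue-stained nuclei (cyan) to indicate nuclear EdU incorporation.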

[1] = tested on: A549 human lung adenocarcinoma xenografts; assay: In vivo anticancer efficacy in A549 xenografts; parameters: species or system female BALB/c nude mice; details: PTX 20 mg kg−1 equiv., Gem 6.4 mg kg−1, i.v. on days 0, 3, 6; n = 5

Compound	Distribution of green fluorescence (EdU incorporation into nuclei) (A2780 cells)	A549 tumor growth (relative tumor size) [1]
C#Cc1cn([C@H]2C[C@H](O)[C@@H](CO)O2)c(=O)[nH]c1=O [EdU, 5-ethynyl-2′-deoxyuridine]	centralized in the area of the nucleus	
Nc1ccn([C@@H]2O[C@H](CO)[C@@H](O)C2(F)F)c(=O)n1 [Gem, gemcitabine]		failed to effectively suppress tumor growth
